The source made the active and inactive calls. The rule behind the calls is not given here.
How the values were obtained:
[1] = target: T1, D(2) dopamine receptor (Homo sapiens, UniProt P14416); conditions: CHO, 1 uM
[2] = target: T1, D(2) dopamine receptor; test: Antagonist activity at human dopamine D2 receptor expressed in CHO cells co-expressing A2A receptor assessed as reduction in sumanirole-induced response at 0.5 uM after 90 mins by DMR analysis; type: cell-based
In short: (§1)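 CHO cells stably co-expressing human A2AR and D2R, seeded 7,000/well 24 h before assay (70–80% confluent). Washed into assay buffer (medium, 20 mM HEPES pH 7.15, 0.1% DMSO, 0.1% BSA), equilibrated 2 h at 24°C; 10 min baseline, antagonist added and read 30 min, then sumanirole (100 nM solution) added and DMR wavelength shift (pm) recorded ≥90 min; expressed as % maximal sumanirole effect.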

[3] = target: T1, D(2) dopamine receptor; test: Displacement of [3H]-YM-09151-2 from dopamine D2 receptor (unknown origin) in sheep brain striatum membranes after 2 hrs by scintillation counting; type: cell membranes; conditions: Ovis aries (sheep)
In short: (§2)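 Sheep striatal membranes (50 mM Tris-HCl pH 7.4, protease inhibitors; 0.2 mg protein/mL) incubated 2 h at room temperature in Tris-HCl with 10 mM MgCl2, 0.8 nM free [3H]YM-09151-2 and rising ligand concentrations; nonspecific binding with 30 μM dopamine. Filtration on PEI-soaked GF/C, scintillation counting; fitted to two-state dimer model. Lines 5 and 6: membranes preincubated 1 h with the named TAT-TM6 peptide first.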

[4] = target: T1, D(2) dopamine receptor; test: Displacement of [3H]-YM-09151-2 from dopamine D2 receptor (unknown origin) in sheep brain striatum membranes preincubated with TAT-TM6 A2AR peptide for 1 h before addition of compound and radioligand and measured after 2 hrs by scintillation counting; type: cell membranes
In short: as §2

[5] = target: T1, D(2) dopamine receptor; test: Displacement of [3H]-YM-09151-2 from dopamine D2 receptor (unknown origin) in sheep brain striatum membranes preincubated with TAT-TM6 D2R peptide for 1 h before addition of compound and radioligand and measured after 2 hrs by scintillation counting; type: cell membranes
In short: as §2

[6] = target: T1, D(2) dopamine receptor; test: Antagonist activity at human dopamine D2 receptor expressed in CHO cells co-expressing A2A receptor assessed as reduction in sumanirole-induced response after 90 mins by DMR analysis; type: cell-based
In short: as §1

[7] = target: T1, D(2) dopamine receptor; test: Binding affinity to human dopamine D2 receptor transfected in HEK293 cells co-expressing nYFP (1 to 155 residues) and cYFP (156 to 238 residues) at 100 nM after 10 mins by fluorescence complementation assay; type: cell-based
In short: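 HEK-293T cells transiently co-transfected (lipofectamine) with D2R-nYFP and D2R-cYFP; after 48 h, cells in HBSS with 0.1% glucose (20 μg protein, 50,000 cells/well) treated with 100 nM ligand or HBSS for 10 min. Fluorescence read at 530 nm emission, 400 nm excitation; background from cells lacking fusion proteins subtracted.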

T1 sequence (P14416 whole entry): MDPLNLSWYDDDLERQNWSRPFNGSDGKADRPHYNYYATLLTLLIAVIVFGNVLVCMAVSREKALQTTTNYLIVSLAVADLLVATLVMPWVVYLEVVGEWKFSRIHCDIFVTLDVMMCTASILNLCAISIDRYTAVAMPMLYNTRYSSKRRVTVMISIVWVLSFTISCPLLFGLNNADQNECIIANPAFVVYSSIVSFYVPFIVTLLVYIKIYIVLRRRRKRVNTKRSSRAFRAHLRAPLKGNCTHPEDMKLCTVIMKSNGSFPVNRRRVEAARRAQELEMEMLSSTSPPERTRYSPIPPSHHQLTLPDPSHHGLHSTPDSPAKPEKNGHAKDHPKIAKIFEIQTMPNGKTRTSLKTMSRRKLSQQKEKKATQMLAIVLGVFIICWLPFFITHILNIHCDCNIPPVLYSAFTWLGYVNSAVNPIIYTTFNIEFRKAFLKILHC

Structure (SMILES) | inhibition [1] | inhibition [2] | K [3] [nM] | K [4] [nM] | K [5] [nM] | IC50 [6] [nM] | Activity [7]
O=C(CCCN1CCC2(CC1)C(=O)NCN2c1ccccc1)c1ccc(F)cc1 | Active | – | – | – | – | – | –
COC(=O)CN(CC(=O)NCCCOCCOCCOCCCNC(=O)CCC(=O)Nc1ccc(CCN2CN(c3ccccc3)C3(CCN(CCCC(=O)c4ccc(F)cc4)CC3)C2=O)cc1)CC(=O)NCCCOCCOCCOCCCNC(=O)CCC(=O)Nc1ccc(CCN2CN(c3ccccc3)C3(CCN(CCCC(=O)c4ccc(F)cc4)CC3)C2=O)cc1 | – | Active | 0.07 | – | – | – | –
COC(=O)CN(CC(=O)NCCCOCCOCCOCCCNC(C)=O)CC(=O)NCCCOCCOCCOCCCNC(=O)CCC(=O)Nc1ccc(CCN2CN(c3ccccc3)C3(CCN(CCCC(=O)c4ccc(F)cc4)CC3)C2=O)cc1 | – | – | 1.5 | – | – | – | –
COC(=O)CN(CC(=O)NCCOCCOCCNC(=O)CCC(=O)Nc1ccc(CCN2CN(c3ccccc3)C3(CCN(CCCC(=O)c4ccc(F)cc4)CC3)C2=O)cc1)CC(=O)NCCOCCOCCNC(=O)CCC(=O)Nc1ccc(CCN2CN(c3ccccc3)C3(CCN(CCCC(=O)c4ccc(F)cc4)CC3)C2=O)cc1 | – | Active | 0.021 | 0.05 | 1.1 | 15 | inactive
O=C(O)CCC(=O)Nc1ccc(CCN2CN(c3ccccc3)C3(CCN(CCCC(=O)c4ccc(F)cc4)CC3)C2=O)cc1 | – | – | 0.7 | – | – | – | –
COC(=O)CN(CC(=O)NCCOCCOCCNC(C)=O)CC(=O)NCCOCCOCCNC(=O)CCC(=O)Nc1ccc(CCN2CN(c3ccccc3)C3(CCN(CCCC(=O)c4ccc(F)cc4)CC3)C2=O)cc1 | – | – | 0.77 | 0.8 | 0.8 | 280 | inactive

— ChEMBL document CHEMBL4308850, “Design of a True Bivalent Ligand with Picomolar Binding Affinity for a G Protein-Coupled Receptor Homodimer” (J Med Chem, 2018)
